Experimental findings from ChEMBL document CHEMBL1821637, “Selective cytotoxicity of oxysterols through structural modulation on rings A and B. Synthesis, in vitro evaluation, and SAR” (J Med Chem, 2011) are described below.

The subject of data set [1] is HT-29. As to the kind of experiment: Cytotoxicity against human HT-29 cells assessed as cell viability after 48 hrs by alamar blue assay. Format: functional, cell-based. The following applies: for IC50: HT-29, 48 h. Summed up: (§1)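 Alamar Blue viability assay on the human cell line named (origins given: HT-29 colorectal adenocarcinoma, HepG2 hepatocellular carcinoma, LAMA-84 myeloid leukemia, A549 lung adenocarcinoma, PC3 prostate metastasis, MCF-7 breast adenocarcinoma, ARPE-19 retinal pigment epithelium, BJ skin fibroblast). Exposure was 48 h. Sterol stocks were made in DMSO. IC50 is the concentration inhibiting 50% of cellular growth, given as the mean of at least three separate experiments.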
Background: Alamar Blue is a resazurin reagent that responds to reducing activity.

Data set [2] in a line: Cytotoxicity against human ARPE19 cells assessed as cell viability after 48 hrs by alamar blue assay. Format: cell-based, ARPE-19. The following applies: for IC50: Homo sapiens, ARPE-19, 48 h. Summed up:
as §1

Data set [3] concerns HT-29. As to the kind of experiment: Cytotoxicity against human HT-29 cells assessed as inhibition of cell growth after 96 hrs by alamar blue assay. The following applies: HT-29, 96 h. In kind it is functional, cell-based. In short, it runs like this: (§2)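 HT-29 and ARPE-19 cells exposed for 96 h. ARPE-19 seeded at 5 10^3 cells/well for this period. Sterol stocks in DMSO. Viability by Alamar Blue. IC50 is the concentration inhibiting 50% of cellular growth, mean of at least three separate experiments.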

The nature of data set [4]: Cytotoxicity against human ARPE19 cells assessed as inhibition of cell growth after 96 hrs by alamar blue assay. Format: cell-based. Conditions: ARPE-19, 96 h. In short, it runs like this: as §2
The subject of data set [5] is HT-29. As to the kind of experiment: Selectivity index, ratio of IC50 for human ARPE19 cells to IC50 for human HT-29 cells. Format: functional.
Another data set deals with LAMA-84. As to the kind of experiment: Cytotoxicity against human LAMA-84 cells assessed as cell viability after 48 hrs by alamar blue assay. Format: functional, cell-based. The following applies: for IC50: LAMA-84, 48 h. Summed up:
as §1

In another data set the test system is MCF7. Nature of the data set: Cytotoxicity against human MCF7 cells assessed as cell viability after 48 hrs by alamar blue assay. Format: functional, cell-based. Conditions: for IC50: MCF7, 48 h. In short, it runs like this: as §1
Another data set relates to SH-SY5Y. Nature of the data set: Cytotoxicity against human SH-SY5Y cells assessed as cell viability after 48 hrs by alamar blue assay. Format: functional, cell-based. Summed up: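 SH-SY5Y cells grown in DMEM/F12 (1:1) with L-glutamine, 10% heat-inactivated FBS, 100 units/mL penicillin and 0.1 mg/mL streptomycin, pH 7.4. Seeded at 5 10^3 cells/well and exposed to the sterols (DMSO stocks) for 48 h. Alamar Blue read-out. IC50 is the concentration inhibiting 50% of growth, mean of at least three separate experiments.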

The next data set concerns HepG2. Nature of the data set: Cytotoxicity against human HepG2 cells assessed as cell viability after 48 hrs by alamar blue assay. In kind it is functional, cell-based. The following applies: for IC50: HepG2, 48 h. In short, it runs like this: as §1
In a further data set the test system is A549. Nature of the data set: Cytotoxicity against human A549 cells assessed as cell viability after 48 hrs by alamar blue assay. Conditions: for IC50: A549, 48 h. Format: functional, cell-based. In short, it runs like this: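 Alamar Blue viability assay on the human cell line named (origins given: HT-29 colorectal adenocarcinoma, HepG2 hepatocellular carcinoma, LAMA-84 myeloid leukemia, A549 lung adenocarcinoma, PC3 prostate metastasis, MCF-7 breast adenocarcinoma, ARPE-19 retinal pigment epithelium, BJ skin fibroblast). Exposure was 48 h. Sterol stocks were made in DMSO.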

In another data set the test system is PC-3. As to the kind of experiment: Cytotoxicity against human PC3 cells assessed as cell viability after 48 hrs by alamar blue assay. Format: functional, cell-based. The following applies: for IC50: PC-3, 48 h. Summed up:
as §1

For a further data set, the system named is BJ. Nature of the data set: Cytotoxicity against human BJ cells assessed as cell viability after 48 hrs by alamar blue assay. In kind it is cell-based. Conditions: for IC50: Homo sapiens, BJ. Summed up:
as §1

For `CC(=O)O[C@H]1CC[C@]2(C)[C@H]3CC[C@]4(C)[C@@H]([C@H](C)CCCC(C)C)CC[C@H]4[C@@H]3CC[C@@]2(O)[C@H]1O`, the IC50 (usually the concentration that inhibits the measured activity by half) in the data set on HT-29 [1] was determined as 18.6 µM; in [2], 32.5 µM; with HT-29 [3], 17.7 µM; in data set [4], 21.8 µM. In addition, in the data set on HT-29 [5], the “Ratio IC50” value was 1.75.
For the compound `CC(=O)O[C@@H]1C[C@H]2[C@@H]3CC[C@H]([C@H](C)CCCC(C)C)[C@@]3(C)CC[C@@H]2[C@@]2(C)CC[C@H](O)C[C@]12O`, the 50% inhibitory concentration (IC50) turned out to be 6.8 µM with HT-29 [1]; 3.9 µM with LAMA-84; 11 µM in the data set with MCF7; 12.2 µM in the data set with SH-SY5Y; 11.9 µM in the data set on HepG2; 13.3 µM in the data set on A549. Besides, the IC50 with PC-3 was 13.2 µM; in data set [2] it was 17.9 µM; with BJ, 13.4 µM; in the data set with HT-29 [3] it was 6.6 µM. Moreover, the “Ratio IC50” value in the data set with HT-29 [5] is listed as 2.58.
Regarding `CC(=O)O[C@H]1CC[C@]2(C)[C@H]3CC[C@]4(C)[C@@H]([C@H](C)CCCC(C)C)CC[C@H]4[C@@H]3C[C@@H](OC(C)=O)[C@@]2(O)C1`, the IC50 was 43.1 µM in the data set on HT-29 [1], 64.1 µM in [2], 25.3 µM in the data set on HT-29 [3] and 35.4 µM in [4]. Besides, the “Ratio IC50” value with HT-29 [5] was found to be 1.49.
Turning to `CC(=O)O[C@H]1CC[C@]2(C)[C@H]3CC[C@]4(C)[C@@H]([C@H](C)CCCC(C)C)CC[C@H]4[C@@H]3[C@@H](OC(C)=O)[C@@H](O)[C@@]2(O)C1`, the IC50 came to 20.1 µM in the data set on HT-29 [1], 29 µM in [2], 16.6 µM with HT-29 [3] and 19.5 µM in data set [4]. In addition, in the data set with HT-29 [5], the “Ratio IC50” value stood at 1.44.
On the same counts, the results for `CC(=O)O[C@H]1CC[C@]2(C)[C@H]3CC[C@]4(C)[C@@H]([C@H](C)CCCC(C)C)CC[C@H]4[C@@H]3[C@@H](O)[C@@H](O)[C@@]2(O)C1` are 18.8 µM, 30.5 µM, 14.7 µM, 23.8 µM and 1.62.
Regarding `CC(=O)O[C@@H]1[C@H]2[C@@H]3CC[C@H]([C@H](C)CCCC(C)C)[C@@]3(C)CC[C@@H]2[C@@]2(C)CC[C@H](O)C[C@]2(O)[C@@H]1OC(C)=O`, the inhibition entry in the data set on HT-29 [1], in the data set on LAMA-84, with MCF7, in the data set with SH-SY5Y, in the data set on HepG2 and in the data set with A549 was “Dose-dependent effect” in each case. Moreover, in the data set with PC-3, the inhibition entry was “Dose-dependent effect”. The IC50 with HT-29 [1] amounted to 13.1 µM; in the data set on LAMA-84 it was 6.4 µM; in the data set with MCF7, 13.2 µM; in the data set with SH-SY5Y it was 13.8 µM; with HepG2 it was 11.7 µM; with A549, 13.9 µM. Also, the half-inhibitory concentration (IC50) in the data set on PC-3 turned out to be 10.3 µM; in data set [2], 11.2 µM; in the data set with BJ it was 10.2 µM; in the data set with HT-29 [3] it was 14.9 µM. The Activity entry is “Toxic” in data set [2] (human, arpe-19, 48 h) and “Toxic” in the data set with BJ (human, bj). In addition, the “Ratio IC50” value in the data set on HT-29 [5] stood at 0.85.
Consider `CC(=O)O[C@H]1CC[C@]2(C)[C@H]3CC[C@]4(C)[C@@H]([C@H](C)CCCC(C)C)CC[C@H]4[C@@H]3C[C@@H](O)[C@@]2(O)C1`, for which the half-maximal inhibitory concentration (IC50) in data set [2] was > 60 µM; in [4], 53 µM. In addition, the “Ratio IC50” value in the data set with HT-29 [5] is reported as >3.09.
Take `CC(=O)O[C@H]1[C@@H](O)CC[C@]2(C)[C@H]3CC[C@]4(C)[C@@H]([C@H](C)CCCC(C)C)CC[C@H]4[C@@H]3CC[C@@]12O`: the half-maximal inhibitory concentration (IC50) in the data set on HT-29 [1] was 15.2 µM; in [2], 37.4 µM; in the data set on HT-29 [3], 18.7 µM; in data set [4], 22.3 µM. Moreover, the “Ratio IC50” value in the data set on HT-29 [5] stood at 2.46.
Consider `CC(=O)O[C@H]1CC[C@@]2(C)C(=C[C@H](O)[C@H]3[C@@H]4CC[C@H]([C@H](C)CCCC(C)C)[C@@]4(C)CC[C@@H]32)C1`, for which the half-inhibitory concentration (IC50) was 46.5 µM in data set [2], 12.4 µM with HT-29 [3] and 23.6 µM in [4]. Also, in the data set with HT-29 [5], the “Ratio IC50” value was 1.58.
